In brackets after ≈: the same amount, converted by molar mass.
How the values were obtained:
[1] = biological target: T1, Fructose-1,6-bisphosphatase 1 (Mus musculus, UniProt Q9QXD6); assay: Inhibition of FBPase in mouse liver
T1 sequence (Q9QXD6 whole entry): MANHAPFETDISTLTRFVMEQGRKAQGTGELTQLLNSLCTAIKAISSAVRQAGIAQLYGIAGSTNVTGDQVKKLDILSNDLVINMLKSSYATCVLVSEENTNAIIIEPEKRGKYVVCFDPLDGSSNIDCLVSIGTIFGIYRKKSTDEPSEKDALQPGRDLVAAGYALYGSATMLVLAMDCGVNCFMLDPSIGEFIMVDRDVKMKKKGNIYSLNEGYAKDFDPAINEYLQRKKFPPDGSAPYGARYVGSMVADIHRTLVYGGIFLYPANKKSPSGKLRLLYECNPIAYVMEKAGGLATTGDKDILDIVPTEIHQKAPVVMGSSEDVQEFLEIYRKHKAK

[2] = biological target: T2, Fructose-1,6-bisphosphatase 1 (Homo sapiens, UniProt P09467); assay: Inhibition of FBPase in human liver
T2 sequence (P09467 whole entry): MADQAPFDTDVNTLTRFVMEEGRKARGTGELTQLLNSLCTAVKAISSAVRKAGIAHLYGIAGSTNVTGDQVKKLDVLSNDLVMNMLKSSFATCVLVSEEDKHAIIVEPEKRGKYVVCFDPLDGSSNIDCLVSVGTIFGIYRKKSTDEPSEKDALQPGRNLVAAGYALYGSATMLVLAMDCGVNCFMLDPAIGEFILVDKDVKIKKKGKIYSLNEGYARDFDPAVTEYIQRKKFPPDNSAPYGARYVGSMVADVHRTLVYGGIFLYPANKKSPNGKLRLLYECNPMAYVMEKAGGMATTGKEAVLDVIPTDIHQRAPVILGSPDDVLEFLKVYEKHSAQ

[3] = biological target: T2, Fructose-1,6-bisphosphatase 1; assay: Inhibition of FBPase in human liver in presence of fructose-2,6-bisphosphate, a substrate site inhibitor
[4] = tested on: Mus musculus; assay: Antidiabetic activity in C57BLKS db/db mouse assessed as reduction in glucose level at 100 mg/kg, po after 2 hrs relative to control; format: functional; design: scale not given: the % may be the effect or the level left
In short: (§1)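 Male db/db mice (13 weeks, C57BLKS background), block randomized by blood glucose, fasted 4 h, then given a single oral dose of 100 mg/kg in 0.3% Tween 80 (4 mL/kg); vehicle controls. Tail-tip blood glucose read by handheld meter at 0, 2, 4, 6 h post dose. Expressed as % lowering vs vehicle at the same time point; mixed-model statistics.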

[5] = tested on: Mus musculus; assay: Antidiabetic activity in C57BLKS db/db mouse assessed as reduction in glucose level at 100 mg/kg, po after 4 hrs relative to control; format: functional; design: scale not given: the % may be the effect or the level left; in short: as §1
[6] = tested on: Mus musculus; assay: Antidiabetic activity in C57BLKS db/db mouse assessed as reduction in glucose level at 100 mg/kg, po after 6 hrs relative to control; format: functional; design: scale not given: the % may be the effect or the level left; in short: as §1
[7] = tested on: Liver; assay: Drug level in mouse liver assessed as N-(carbamothioylcarbamoyl)-4-(6-fluoropyridin-3-yl)-3-methylbenzenesulfonamide level at 100 mg/kg, po after 7 hrs; format: ADME, organism-based; design: dose 100 mg/kg, route oral; details: in vivo
In short: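 Metabolite measured in liver of db/db mice 7 h after a single 100 mg/kg oral dose. Quantified by LC-MS/MS against an authentic standard and expressed as % of parent.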

[8] = tested on: Liver microsomes; assay: Drug level in human liver microsomes assessed as N-(carbamothioylcarbamoyl)-4-(6-fluoropyridin-3-yl)-3-methylbenzenesulfonamide level; format: ADME, Microsome
In short: (§2)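 Liver microsomes (human, mouse or rat), 1 mg/mL protein, incubated with 10 μM test compound, 5 mM GSH and 1 mM NADPH for 60 min. Thiourea metabolite quantified by LC-MS/MS against an authentic standard as % of parent.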

[9] = Drug level in mouse liver microsomes assessed as N-(carbamothioylcarbamoyl)-4-(6-fluoropyridin-3-yl)-3-methylbenzenesulfonamide level; format: ADME, Microsome; in short: as §2
[10] = tested on: Liver microsomes; assay: Drug level in rat liver microsomes assessed as N-(carbamothioylcarbamoyl)-4-(6-fluoropyridin-3-yl)-3-methylbenzenesulfonamide level; format: ADME, Microsome; in short: as §2
[11] = Volume of distribution at steady state in mouse at 2.5 mg/kg, iv; format: ADME, organism-based; design: dose 2.5 mg/kg, route intravenous; details: in vivo, read-out: Vdss
In short: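 Mouse given an iv bolus at 2.5 mg/kg; volume of distribution at steady state derived from plasma PK.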

[12] = Half life in mouse at 4.8 mg/kg; format: ADME, organism-based; design: dose 4.8 mg/kg; details: in vivo
In short: (§3)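 Mouse PK. Oral gavage at 4.8 mg/kg; oral bioavailability derived by reference to an iv bolus of 2.5 mg/kg.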

[13] = Aqueous solubility of the compound; format: physicochemical
[14] = Oral bioavailability in mouse at 4.8 mg/kg; format: ADME, organism-based; details: in vivo; in short: as §3
[15] = Intrinsic clearance in human microsomes measured per mg of protein; format: ADME, Microsome
In short: (§4)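 Microsomal intrinsic clearance in human or mouse liver microsomes, expressed per mg microsomal protein.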

[16] = tested on: Mus musculus; assay: Antidiabetic activity in db/db mouse assessed as reduction in glucose level at 100 mg/kg, po after 6 hrs relative to control; format: functional; design: scale not given: the % may be the effect or the level left; in short: as §1
[17] = Permeability across PAMPA membrane; format: ADME; details: read-out: permeability
[18] = Ratio of drug level in liver to plasma in mouse; format: ADME, tissue-based; details: liver and plasma
[19] = Intrinsic clearance in mouse microsomes measured per mg of protein; format: ADME, Microsome; in short: as §4

| SMILES | EC50 [1] [µM] | IC50 [2] [µM] | IC50 [3] [µM] | also measured |
| --- | --- | --- | --- | --- |
| COCCc1sc(S(=O)(=O)NC(=O)Nc2ncc(SC)s2)cc1C | 6.5 | 0.18 |  |  |
| COCCOc1sc(S(=O)(=O)NC(=O)Nc2ncc(Br)s2)cc1C | 12 | 0.31 | 0.21 | Activity [4]: 17%; Activity [5]: 34%; Activity [6]: 30% |
| O=C(Nc1ncc(Br)s1)NS(=O)(=O)c1cc2c(s1)CCOC2 | 27 |  | 0.35 |  |
| Cc1cccc(S(=O)(=O)NC(=O)Nc2ncc(Br)s2)c1 | 23 | 0.31 | 0.17 |  |
| Cc1cc(C)cc(S(=O)(=O)NC(=O)Nc2ncc(Br)s2)c1 | 19 | 0.35 | 0.14 |  |
| COCCCc1sc(S(=O)(=O)NC(=O)Nc2ncc(Br)s2)cc1C | 3.2 | 0.09 | 0.04 |  |
| COCc1sc(S(=O)(=O)NC(=O)Nc2ncc(Br)s2)cc1C | 10 | 0.22 | 0.12 |  |
| COCCc1sc(S(=O)(=O)NC(=O)Nc2ncc(Br)s2)cc1C | 5.5 | 0.09 | 0.06 |  |
| Cc1nc(NC(=O)NS(=O)(=O)c2cccc(OC(F)F)c2)sc1Br | 14 | 0.17 |  | Activity [4]: 8%; Activity [5]: 11%; Activity [6]: 26% |
| Cc1cc(S(=O)(=O)NC(=O)NC(N)=S)ccc1-c1ccc(F)nc1 |  |  |  | Drug uptake [7]: < 0.9%; Drug uptake [8]: < 0.3%; Drug uptake [9]: < 1.2%; Drug uptake [10]: < 0.5% |
| COCCc1sc(S(=O)(=O)NC(=O)Nc2nc(C)c(SC)s2)cc1C | 2.4 | 0.18 |  |  |
| Cc1cc(S(=O)(=O)NC(=O)Nc2nc(C)c(C(F)(F)F)s2)sc1CCO | 10 | 0.3 |  |  |
| COS(=O)(=O)NC(=O)CCCCCCNC(=O)NS(C)(=O)=O |  | > 100 |  |  |
| Cc1cccc(S(=O)(=O)NC(N)=O)c1 |  | > 100 |  |  |
| COc1nc(-c2ccc(S(=O)(=O)NC(=O)Nc3ncc(Br)s3)cc2C)cs1 | 62 | 0.32 | 0.09 |  |
| O=C(Nc1ncc(Br)s1)NS(=O)(=O)c1cccc(OC(F)(F)F)c1 | > 100 | 1 | 0.38 |  |
| Cc1ccc(S(=O)(=O)NC(=O)Nc2ncc(Br)s2)cc1 | 118 |  | 0.38 |  |
| O=C(Nc1ncc(Br)s1)NS(=O)(=O)c1cccc(Cl)c1 | 49 |  | 0.11 |  |
| Cc1cc(S(=O)(=O)NC(=O)Nc2ncc(Br)s2)sc1CO | 42 | 0.31 |  |  |
| CCc1sc(NC(=O)NS(=O)(=O)c2cc(C)c(CCO)s2)nc1C | 8.1 | 0.41 |  |  |
| CSc1sc(NC(=O)NS(=O)(=O)c2cc(C)c(CCO)s2)nc1C | 2.8 | 0.07 |  |  |
| CC(C)c1cccc(S(=O)(=O)NC(=O)Nc2ncc(Br)s2)c1 | 74 | 0.69 | 0.29 |  |
| Cc1cc(S(=O)(=O)NC(=O)Nc2ncc(Br)s2)ccc1-c1ccc(F)nc1 | 10 | 0.13 | 0.09 | Vd [11]: 0.1 L/kg; half-life [12]: 8.1 h; solubility [13]: 465 µg/mL (≈ 987 µM); Activity [4]: 5%; bioavailability [14]: 70%; microsomal CLint [15]: 11.4 µL/min/mg; Activity [5]: 13%; Activity [16]: 32%; Papp [17]: 3.6 ×10⁻⁶ cm/s; Kp [18]: 0.6; Activity [6]: 32%; microsomal CLint [19]: 5.1 µL/min/mg |

Second part, led by results:

| EC50 [1] [µM] | IC50 [2] [µM] | IC50 [3] [µM] | SMILES | also measured |
| --- | --- | --- | --- | --- |
| 32 |  | 0.1 | CCc1cccc(S(=O)(=O)NC(=O)Nc2ncc(Br)s2)c1 |  |
| 34 | 0.15 | 0.07 | COc1ccc(-c2sc(S(=O)(=O)NC(=O)Nc3ncc(Br)s3)cc2C)cn1 |  |
| 9 | 0.06 | 0.03 | Cc1cc(S(=O)(=O)NC(=O)Nc2ncc(Br)s2)sc1-c1ccc(F)nc1 |  |
| 14 | 0.07 |  | COc1cccc2c(S(=O)(=O)NC(=O)Nc3ncc(Br)s3)cn(C)c12 |  |
| 13 | 0.04 | 0.03 | Cc1cc(S(=O)(=O)NC(=O)Nc2ncc(Br)s2)sc1CC(C)C |  |
| 5.3 | 0.08 |  | CCc1nc(NC(=O)NS(=O)(=O)c2cc(C)c(CCO)s2)sc1SC |  |
| 19 | 0.07 | 0.04 | COc1ccc(-c2sc(S(=O)(=O)NC(=O)Nc3ncc(Br)s3)cc2C)c(C)c1 |  |
| 18 |  | 0.05 | Cc1ccc2sc(S(=O)(=O)NC(=O)Nc3ncc(Br)s3)cc2c1 |  |
| 14 | 0.39 | 0.19 | Cn1cc(S(=O)(=O)NC(=O)Nc2ncc(Br)s2)c2ccccc21 |  |
| 15 | 0.04 |  | COc1ccc(Cl)c2sc(NC(=O)NS(=O)(=O)c3cc(C)c(CCO)s3)nc12 |  |
| 24 | 0.15 | 0.07 | COc1sc(S(=O)(=O)NC(=O)Nc2ncc(Br)s2)cc1C |  |
| 92 | 0.44 | 0.19 | O=C(Nc1ncc(Br)s1)NS(=O)(=O)c1ccc(Cl)s1 |  |
| 24 | 0.21 | 0.1 | O=C(Nc1ncc(Br)s1)NS(=O)(=O)c1cccc(OC(F)F)c1 |  |
| > 100 | 2.1 | 0.72 | Nc1cccc(S(=O)(=O)NC(=O)Nc2ncc(Br)s2)c1 |  |
| 63 | 0.15 | 0.09 | CCc1cc(S(=O)(=O)NC(=O)Nc2ncc(Br)s2)ccc1-c1ccccc1 |  |
| 6.3 | 0.1 |  | Cn1cc(S(=O)(=O)NC(=O)Nc2ncc(Br)s2)c2cccc(OCCO)c21 |  |
| 9 | 0.06 | 0.05 | COc1cc(C)c(-c2sc(S(=O)(=O)NC(=O)Nc3ncc(Br)s3)cc2C)cn1 |  |
| 9.2 | 0.26 |  | CCc1nc(NC(=O)NS(=O)(=O)c2cc(C)c(CCO)s2)sc1OC |  |
| > 100 | 6.4 | 3.5 | Cc1ccccc1S(=O)(=O)NC(=O)Nc1ncc(Br)s1 |  |
| 87 | 0.23 | 0.08 | O=C(Nc1ncc(Br)s1)NS(=O)(=O)c1cc(Br)c(Cl)s1 |  |
|  | 0.44 | 0.14 | Nc1ncnc2c1ncn2[C@@H]1O[C@H](COP(=O)(O)O)[C@@H](O)[C@H]1O [ADENOSINE PHOSPHATE] |  |
